TRPC4 PAM: TRPC4 (mouse) allosteric potentiation | AID 2227 | 310,000 compounds, 0.42% hits | B-score at 10 µM | HEK293 TRPC4beta/mu-opioid, DAMGO EC20, Fluo-4 Ca2+ flux; stronger effect = higher value | Q9QUQ5;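 active = B-score of calcium response area above 5 SD of library B-scores, with initial fluorescence ratio within 5 SD of library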
TRPC6 activator: mouse TRPC6 channel activation; AID 2550; HEK293-TRPC6 membrane potential dye fluorescence; stronger effect = higher value; 310,000 compounds, 0.13% hits; Q61143; B-score at 10 µM;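 active = B-score of the integrated fluorescence ratio above library mean plus 3 SD, and starting fluorescence ratio within library mean plus 5 SD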;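 also: higher score means more depolarization so channel activation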
Target sequence (Q61143 whole entry, looked up): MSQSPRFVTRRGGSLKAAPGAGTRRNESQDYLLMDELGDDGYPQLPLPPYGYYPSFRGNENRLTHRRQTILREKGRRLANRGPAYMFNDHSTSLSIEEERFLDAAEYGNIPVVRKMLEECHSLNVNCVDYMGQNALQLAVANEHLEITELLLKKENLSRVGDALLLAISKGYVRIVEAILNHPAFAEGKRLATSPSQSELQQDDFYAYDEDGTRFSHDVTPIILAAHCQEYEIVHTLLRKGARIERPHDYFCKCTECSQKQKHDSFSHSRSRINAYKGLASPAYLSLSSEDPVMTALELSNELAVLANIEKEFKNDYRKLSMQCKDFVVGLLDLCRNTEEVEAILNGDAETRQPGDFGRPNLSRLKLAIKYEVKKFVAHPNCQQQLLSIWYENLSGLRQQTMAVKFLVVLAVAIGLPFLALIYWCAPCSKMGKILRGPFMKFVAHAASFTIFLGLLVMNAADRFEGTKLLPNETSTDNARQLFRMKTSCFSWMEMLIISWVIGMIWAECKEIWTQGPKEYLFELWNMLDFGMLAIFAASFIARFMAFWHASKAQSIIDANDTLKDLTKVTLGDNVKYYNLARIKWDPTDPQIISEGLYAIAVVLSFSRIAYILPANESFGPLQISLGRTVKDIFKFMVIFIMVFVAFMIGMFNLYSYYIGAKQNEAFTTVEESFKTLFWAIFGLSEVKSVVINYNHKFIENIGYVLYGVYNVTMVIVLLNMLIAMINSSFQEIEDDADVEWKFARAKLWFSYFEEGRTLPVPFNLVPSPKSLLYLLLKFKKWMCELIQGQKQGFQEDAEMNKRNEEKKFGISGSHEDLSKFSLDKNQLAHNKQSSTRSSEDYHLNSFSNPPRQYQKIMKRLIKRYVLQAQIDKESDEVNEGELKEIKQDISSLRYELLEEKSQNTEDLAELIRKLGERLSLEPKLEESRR
TRPC4 block: inhibitors of mouse TRPC4 channel | Q9QUQ5 | HEK293 TRPC4beta/mu-opioid, DAMGO-evoked Fluo4 calcium flux; stronger effect = lower value | B-score at 10 µM | 300,000 compounds, 0.39% hits;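 active = B-score over 3 SD under the library average, no early fluorescence shift, positive overall ratio signal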
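material = TRPC4beta/mu-opioid receptor HEK293 cell line | probe or stimulus = sequential submaximal and maximal DAMGO stimulation | compound dosing = one concentration per compound | measured by = Fluo4 Ca2+ flux fluorescence | evaluation = integrated fluorescence ratio relative to baseline, converted to per-well B score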
TRPC4 act: activators of mouse TRPC4 channel; Q9QUQ5; HEK293 TRPC4beta/mu-opioid, Fluo4 calcium fluorescence; stronger effect = higher value; B-score at 10 µM; 310,000 compounds, 0.49% hits;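 active = B-score above 5 SD of library B-scores, and initial fluorescence ratio not above library mean plus 5 SD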;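 also: positive B-score marks a calcium rise read as TRPC4 activation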
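Assay system: HEK293 cells stably co-expressing mouse TRPC4beta and mu-opioid receptor / Timing: Fluo4 dye loading 45 min at room temperature, 110 s recording / Signal: Fluo4 calcium-sensitive dye fluorescence, kinetic, 1 Hz baseline / Read-out: integrated baseline-normalised fluorescence ratio, converted to per-well B score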
TRPC6 inh: inhibitors of mouse TRPC6 channel. HEK293-TRPC6, membrane potential dye, ACh-evoked depolarization; stronger effect = lower value. B-score at 10 µM. 310,000 compounds, 1.1% hits;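 active = B-score under library mean minus 3 SD, initial fluorescence not abnormally high, positive integrated signal ratio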;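 also: B-score derived from integrated fluorescence ratio over the kinetic read; more negative B-score means stronger inhibition of depolarization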
HEK293 TRPC6 ctr: checks TRPC6 modulator effects in parental HEK293 cells; membrane potential signal change, % at 10 µM; 2,400 compounds, 51% hits; shares compounds with TRPC6 inh; membrane potential dye fluorescence;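 active = membrane potential signal moves up or down beyond 5 SD from buffer-only wells, on both duplicate plates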
HEK293 MPD ctr 2: parental HEK293 nonspecific activity of TRPC6 modulators, second screen. shares compounds with TRPC6 inh. membrane potential dye fluorescence; after compound, maximal acetylcholine stimulation. inhibition, % at 10 µM. 2,400 compounds, 14% hits;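 active = membrane potential signal drops by more than 5 SD from the mean control signal, in both duplicate plates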
TRPC4/MOR mod: selectivity of TRPC6 modulators against mouse TRPC4. shares compounds with TRPC6 inh. HEK293 TRPC4/mu-opioid, membrane potential fluorescence. percent change from control (negative = decrease, positive = increase), % at 10 µM. 2,400 compounds, 69% hits;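 active = membrane potential signal moved up or down beyond 5 SD of buffer control wells, in both duplicate plates, actives on both sides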
TRPC4 ctr inh 2: second selectivity test of TRPC6 modulators against mouse TRPC4; shares compounds with TRPC6 inh; HEK293 TRPC4/mu-opioid, membrane potential dye fluorescence; stimulated with maximal-effect DAMGO; 2,400 compounds, 55% hits; AID 488928; inhibition, % at 10 µM;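 active = drop in membrane potential signal beyond 5 SD of the control wells in both duplicate plates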;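 also: TRPC4 counter screen for TRPC6 hits run under conditions tuned for TRPC6 not TRPC4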
TRPC6 block conf: mouse TRPC6 inhibitor confirmation; shares compounds with TRPC6 inh; HEK293-TRPC6, membrane potential dye, ACh-evoked depolarization; inhibition, % at 10 µM; 3,300 compounds, 43% hits;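 active = fluorescence ratio falls more than 5 SD below the full-stimulation control mean, in both duplicate runs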;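 also: integrated fluorescence ratio of peak minus minimum over baseline after agonist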
TRPC6 act confirm: mouse TRPC6 activator confirmation; activation, % at 10 µM; 2,800 compounds, 11% hits; HEK293-TRPC6 membrane potential dye fluorescence, FDSS; shares compounds with TRPC6 inh;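 active = ratio signal rise beyond 5 SD above unstimulated control wells' mean, seen in both duplicate runs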
Hits are given with their value. Sampled rows, rich in hits. Any-hit rate of the full collection: about 2.3%.

CC(C)c1cc(C(C)C)c(S(=O)(=O)N2CCNCC2)c(C(C)C)c1 was read as TRPC4 PAM inactive, TRPC6 activator inactive, TRPC4 block inactive, TRPC4 act inactive, TRPC6 inh -5.8, HEK293 TRPC6 ctr inactive, HEK293 MPD ctr 2 inactive, TRPC4/MOR mod inactive, TRPC4 ctr inh 2 64%, TRPC6 block conf 42% and TRPC6 act confirm inactive.
For COc1cccc(-c2nc(NCC3CCCO3)c3ccccc3n2)c1O (centres undefined) the results were TRPC4 PAM inactive, TRPC6 activator inactive, TRPC4 block inactive, TRPC4 act inactive and TRPC6 inh inactive.
Screening CC(=O)Oc1ccc(N(C(C)=O)S(=O)(=O)c2ccc(C)c([N+](=O)[O-])c2)cc1 returned TRPC4 PAM inactive, TRPC6 activator inactive, TRPC4 block inactive, TRPC4 act inactive and TRPC6 inh inactive.
N=C1C(c2nc3ccccc3s2)=C(O)CN1Cc1ccccc1 was read as TRPC4 PAM inactive, TRPC6 activator inactive, TRPC4 block inactive, TRPC4 act inactive and TRPC6 inh inactive.
For C=CCSc1nc(N)c2c3c(sc2n1)CN(C)CC3 the results were TRPC4 PAM inactive, TRPC6 activator inactive, TRPC4 block inactive, TRPC4 act inactive, TRPC6 inh -6.5, HEK293 TRPC6 ctr -76%, HEK293 MPD ctr 2 inactive, TRPC4/MOR mod -20%, TRPC4 ctr inh 2 inactive, TRPC6 block conf inactive and TRPC6 act confirm inactive.
N=c1c(C(=O)NCC2CCCO2)cc2c(=O)n3ccccc3nc2n1Cc1cccnc1 (centres undefined) was read as TRPC4 PAM inactive, TRPC6 activator inactive, TRPC4 block inactive, TRPC4 act inactive, TRPC6 inh -7.46, HEK293 TRPC6 ctr inactive, HEK293 MPD ctr 2 83.5%, TRPC4/MOR mod -100.5%, TRPC4 ctr inh 2 33.0%, TRPC6 block conf 49.5% and TRPC6 act confirm inactive.
For COc1ccccc1CC(=O)NNC(=O)c1ccco1 the results were TRPC4 PAM inactive, TRPC6 activator inactive, TRPC4 block inactive, TRPC4 act inactive and TRPC6 inh inactive.
For CC(=O)Nc1ccc(NC(=O)C(C)NC(C)c2cccc3ccccc23)cc1 (centres undefined) the results were TRPC4 PAM inactive, TRPC6 activator inactive, TRPC4 block inactive, TRPC4 act inactive and TRPC6 inh inactive.
For CCn1c(C)[n+](Cc2ccccc2)c2ccc(Cl)cc21 the results were TRPC4 PAM inactive, TRPC6 activator inactive, TRPC4 block inactive, TRPC4 act inactive and TRPC6 inh inactive.
CC1CC(C)CN(C(=O)c2ccc3c(c2NCCO)C(=O)c2ccccc2C3=O)C1 (centres undefined) was read as TRPC4 PAM inactive, TRPC6 activator inactive, TRPC4 block inactive, TRPC4 act inactive, TRPC6 inh -6.96, HEK293 TRPC6 ctr -245.5%, HEK293 MPD ctr 2 inactive, TRPC4/MOR mod -45.0%, TRPC4 ctr inh 2 80.0%, TRPC6 block conf 68.5% and TRPC6 act confirm inactive.

Source: PubChem (Johns Hopkins Ion Channel Center)
